Measurements published in ChEMBL document CHEMBL4052832, “Selective Inhibitors of Human Neuraminidase 3” (J Med Chem, 2018).
Values after ≈ are worked out from the molar mass of the structure shown. Each block holds one compound with its values, some of them ahead of it. Active and inactive are the calls of the source. The rule behind the calls is not given here.

Tests used:
[1] = Octanol-water partition coefficient, log D of compound at pH 7.4 at 10 uM after 2 hrs by LC-MS based shake flask analysis; assay type: physicochemical
Method in brief: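 Shake-flask log D at pH 7.4. Octanol and 0.1 M Tris-HCl pH 7.4, mutually saturated. Compound at 10 μM in buffer with 0.1% DMSO, at two octanol:buffer ratios, each in triplicate.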

Sialidase-1 [2] = molecular target: T1, Sialidase-1 (Homo sapiens, UniProt Q99519); assay: Inhibition of human CathA-IRES-6His-tagged NEU1 expressed in HEK293T cells using 4MU-NANA as substrate preincubated for 15 mins followed by substrate addition measured every minute for 30 mins by fluorescence based assay; assay type: cell-based; conditions: hek-293t
Method in brief: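 Ki determination. Enzyme preincubated with serially diluted inhibitor 15 min at 0 °C, then serial 4MU-NANA concentrations added.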

Sialidase-1 [3] = molecular target: T1, Sialidase-1; assay: Inhibition of human CathA-IRES-6His-tagged NEU1 expressed in HEK293T cells using 4MU-NANA as substrate preincubated for 15 mins followed by substrate addition measured after 30 mins by fluorescence based assay; assay type: cell-based, HEK-293T
Sialidase-4 [4] = molecular target: T2, Sialidase-4 (Homo sapiens, UniProt Q8WWR8); assay: Inhibition of human N-terminal MBP-fused NEU4 expressed in Escherichia coli using 4MU-NANA as substrate preincubated for 15 mins followed by substrate addition measured after 30 mins by fluorescence based assay
T2 sequence (Q8WWR8 whole entry): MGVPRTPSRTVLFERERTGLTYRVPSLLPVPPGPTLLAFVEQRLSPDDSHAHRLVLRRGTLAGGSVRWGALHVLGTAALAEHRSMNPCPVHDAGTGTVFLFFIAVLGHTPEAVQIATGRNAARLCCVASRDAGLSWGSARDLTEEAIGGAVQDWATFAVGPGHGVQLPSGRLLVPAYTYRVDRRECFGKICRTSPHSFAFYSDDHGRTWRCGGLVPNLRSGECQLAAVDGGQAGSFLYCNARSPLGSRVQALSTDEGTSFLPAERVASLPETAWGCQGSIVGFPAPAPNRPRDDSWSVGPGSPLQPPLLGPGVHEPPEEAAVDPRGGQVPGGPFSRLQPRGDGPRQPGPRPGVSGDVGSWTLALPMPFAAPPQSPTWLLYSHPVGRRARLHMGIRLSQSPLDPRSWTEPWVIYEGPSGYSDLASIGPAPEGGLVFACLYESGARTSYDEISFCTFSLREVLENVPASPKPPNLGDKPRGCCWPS

Sialidase-3 [5] = molecular target: T3, Sialidase-3 (Homo sapiens, UniProt Q9UQ49); assay: Inhibition of human N-terminal MBP-fused NEU3 expressed in Escherichia coli using 4MU-NANA as substrate preincubated for 15 mins followed by substrate addition measured after 30 mins by fluorescence based assay
T3 sequence (Q9UQ49 whole entry): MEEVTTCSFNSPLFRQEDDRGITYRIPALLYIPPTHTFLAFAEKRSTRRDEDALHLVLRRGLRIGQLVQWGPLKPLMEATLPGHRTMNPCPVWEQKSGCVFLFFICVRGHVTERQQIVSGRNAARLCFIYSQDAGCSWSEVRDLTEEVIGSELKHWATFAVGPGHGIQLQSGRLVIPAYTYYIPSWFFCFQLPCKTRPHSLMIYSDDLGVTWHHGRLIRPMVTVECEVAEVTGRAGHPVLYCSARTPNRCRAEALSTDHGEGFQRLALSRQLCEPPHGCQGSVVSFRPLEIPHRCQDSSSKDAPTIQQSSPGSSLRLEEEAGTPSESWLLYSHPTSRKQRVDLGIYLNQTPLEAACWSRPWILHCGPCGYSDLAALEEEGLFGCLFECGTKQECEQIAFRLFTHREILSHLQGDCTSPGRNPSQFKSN

[6] = Kinetic solubility of compound in 0.9% NaCl at 10 mM incubated in supersonic bath for 30 mins measured after 24 hrs by LC-MS analysis; assay type: physicochemical; conditions: read-out: Kinetic_solubility
Method in brief: (§1)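 Kinetic solubility. 10 mM DMSO stock diluted 1:100 into 0.1 M Tris-HCl pH 7.4, Prisma HT buffer, or 0.9% NaCl in water (final 1% DMSO). Sonicated 30 min at 25 °C, equilibrated 24 h at 25 °C, filtered (0.2 μm), diluted in MeOH and analysed by LC-MS. Single measurements.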

[7] = Kinetic solubility of compound in Tris-HCl buffer at pH 7.4 at 10 mM incubated in supersonic bath for 30 mins measured after 24 hrs by LC-MS analysis; assay type: physicochemical; conditions: Tris-HCl buffer, pH 7.4; read-out: Kinetic_solubility; method in brief: as §1
[8] = Kinetic solubility of compound in Prisma HT 6.5 buffer at pH 7.4 at 10 mM incubated in supersonic bath for 30 mins measured after 24 hrs by LC-MS analysis; assay type: physicochemical; conditions: pH 6.5, in the assay text read “at pH 6.5” for “at pH 7.4”, read-out: Kinetic_solubility; method in brief: as §1
[9] = molecular target: Sialidase NEU1/NEU4 (Mus musculus) (UniProt O35657+Q8BZL1); assay: Inhibition of NEU1/NEU4 in NEU3 knockout C57BL6 mouse brain homogenate up to 150 uM using 4MU-NANA as substrate after 30 mins relative to control
Method in brief: (§2)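 Brains from 12-week-old WT, neu1−/−, neu3−/− or neu3−/−neu4−/− mice, snap-frozen and homogenized in water; protein by Bradford. Acidic neuraminidase assayed at pH 4.6 using homogenate equal to 300 μg protein, inhibitor 0–150 μM and 200 μM 4MU-NANA, 37 °C for 30 min. Stopped with 0.4 M glycine pH 10.5. Activity relative to no-inhibitor, mean ± SD of 6–12 experiments.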

Sialidase-3 [10] = molecular target: T3, Sialidase-3; assay: Inhibition of human N-terminal MBP-fused NEU3 expressed in Escherichia coli using GM3 as substrate preincubated for 15 mins followed by substrate addition measured after 30 mins by fluorescence based assay
Method in brief: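 GM3 hydrolysis in 0.1 M sodium acetate pH 4.5. Serially diluted inhibitors preincubated with enzyme 15 min at 0 °C, then GM3 added to 500 μM for 30 min at 37 °C. Quenched with fresh 0.2 M sodium borate pH 10.2, then malononitrile added to form a fluorescent adduct with freed sialic acid; ex 357/em 434 nm.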

[11] = Inhibition in C57BL6 mouse brain homogenate at 10 uM using 4MU-NANA as substrate after 30 mins relative to control
Sialidase-4 [12] = molecular target: T2, Sialidase-4; assay: Inhibition of human N-terminal MBP-fused NEU4 expressed in Escherichia coli using 4MU-NANA as substrate preincubated for 15 mins followed by substrate addition measured every minute for 30 mins by fluorescence based assay
Sialidase-4 [13] = molecular target: T2, Sialidase-4; assay: Inhibition of human N-terminal MBP-fused NEU4 expressed in Escherichia coli using GM3 as substrate preincubated for 15 mins followed by substrate addition measured after 30 mins by fluorescence based assay
[14] = molecular target: Sialidase-1 (Mus musculus) (UniProt O35657); assay: Inhibition of NEU1 in C57BL6 mouse brain homogenate assessed as residual activity at 50 uM using 4MU-NANA as substrate after 30 mins relative to control; method in brief: as §2
[15] = molecular target: Sialidase-1 (Mus musculus) (UniProt O35657); assay: Inhibition of NEU1 in NEU3/NEU4 double knockout C57BL6 mouse brain homogenate up to 150 uM using 4MU-NANA as substrate after 30 mins; method in brief: as §2
[16] = molecular target: Sialidase-1 (Mus musculus) (UniProt O35657); assay: Inhibition of NEU1 in C57BL6 mouse brain homogenate using 4MU-NANA as substrate at 150 uM after 30 mins; method in brief: as §2
Sialidase-3 [17] = molecular target: T3, Sialidase-3; assay: Inhibition of human N-terminal MBP-fused NEU3 expressed in Escherichia coli using 4MU-NANA as substrate preincubated for 15 mins followed by substrate addition measured every minute for 30 mins by fluorescence based assay
[18] = molecular target: Sialidase NEU3/NEU4 (Mus musculus) (UniProt Q9JMH7+Q8BZL1); assay: Inhibition of NEU3/NEU4 in NEU1 knockout C57BL6 mouse brain homogenate using 4MU-NANA as substrate after 30 mins; method in brief: as §2
[19] = Half life in human liver microsomes at 20 uM by LC-MS analysis; assay type: ADME, microsome
[20] = Efflux ratio of apparent permeability from basolateral to apical side over apical to basolateral side of human Caco2 cells at 62.5 uM after 30 mins by LC-MS analysis; assay type: ADME, cell-based; conditions: Caco-2
Method in brief: (§3)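 Caco-2 monolayer permeation run in triplicate in the apical-to-basolateral and basolateral-to-apical directions. Compound at 62.5 μM in the donor chamber with 0.6% DMSO. Samples taken at 30 min for LC-MS. Papp = (dQ/dt)/(A × c0). Efflux ratio is Papp b→a over Papp a→b.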

[21] = Apparent permeability from basolateral side to apical side in human Caco2 cells at 62.5 uM after 30 mins by LC-MS analysis; assay type: ADME, cell-based; conditions: Caco-2; method in brief: as §3
[22] = Apparent permeability from apical side to basolateral side in human Caco2 cells at 62.5 uM after 30 mins by LC-MS analysis; assay type: ADME, cell-based; conditions: Caco-2; method in brief: as §3

Sialidase NEU3/NEU4 (Mus musculus), sequence (Q8BZL1 whole entry, looked up): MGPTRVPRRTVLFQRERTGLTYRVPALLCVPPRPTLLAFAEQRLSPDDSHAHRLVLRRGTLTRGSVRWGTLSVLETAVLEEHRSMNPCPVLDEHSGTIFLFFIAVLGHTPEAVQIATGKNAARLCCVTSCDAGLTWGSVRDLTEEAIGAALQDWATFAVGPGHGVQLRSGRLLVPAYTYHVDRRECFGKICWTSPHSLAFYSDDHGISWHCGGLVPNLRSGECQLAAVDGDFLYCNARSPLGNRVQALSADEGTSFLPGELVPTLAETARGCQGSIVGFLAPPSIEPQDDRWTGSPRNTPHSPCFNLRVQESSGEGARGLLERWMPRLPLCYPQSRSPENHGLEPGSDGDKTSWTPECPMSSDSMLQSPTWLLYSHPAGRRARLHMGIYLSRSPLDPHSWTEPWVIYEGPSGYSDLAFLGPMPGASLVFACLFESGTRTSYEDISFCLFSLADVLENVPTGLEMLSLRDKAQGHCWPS
Sialidase NEU3/NEU4 (Mus musculus), sequence (Q9JMH7 whole entry, looked up): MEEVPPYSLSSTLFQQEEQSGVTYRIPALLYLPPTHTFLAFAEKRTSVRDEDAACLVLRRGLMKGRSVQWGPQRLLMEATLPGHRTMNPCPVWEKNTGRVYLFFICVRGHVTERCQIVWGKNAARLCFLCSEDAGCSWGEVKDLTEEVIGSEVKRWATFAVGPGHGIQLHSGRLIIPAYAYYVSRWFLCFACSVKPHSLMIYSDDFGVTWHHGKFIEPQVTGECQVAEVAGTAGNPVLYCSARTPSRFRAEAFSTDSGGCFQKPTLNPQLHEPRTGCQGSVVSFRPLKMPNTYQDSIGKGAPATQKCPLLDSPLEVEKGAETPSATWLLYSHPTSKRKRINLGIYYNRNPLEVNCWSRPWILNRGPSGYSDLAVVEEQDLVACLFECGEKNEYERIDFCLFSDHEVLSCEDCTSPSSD

Compound: CC(=O)N[C@H]1[C@H]([C@H](O)[C@H](O)CO)OC(C(=O)O)=C[C@@H]1O [NEU5AC2EN]
logD at 2 h, 10 µM [1]: < -1.5
Ki (Sialidase-1 [2]): Not Active

Compound: CCCCC(=O)NC[C@@H](O)[C@@H](O)[C@@H]1OC(C(=O)O)=C[C@H](O)[C@H]1NC(C)=O
IC50 (Sialidase-4 [4]): 220 µM
logD at 2 h, 10 µM [1]: -1

Compound: CCCCOC(=O)C1=C[C@H](O)[C@@H](NC(C)=O)[C@H]([C@H](O)[C@H](O)Cn2cc(-c3ccc(-c4ccccc4)cc3)nn2)O1
half-life at 20 µM [19]: > 1.5 h
solubility kinetic at 24 h, 10000 µM [6]: 5 µg/mL (≈ 9.08 µM)
efflux ratio at 0.5 h, 62.5 µM [20]: 6.7
solubility kinetic at 24 h, 10000 µM [7]: 3.9 µg/mL (≈ 7.08 µM)
Papp B→A at 0.5 h, 62.5 µM [21]: 2.2 ×10⁻⁶ cm/s
Papp A→B at 0.5 h, 62.5 µM [22]: 0.32 ×10⁻⁶ cm/s
logD at 2 h, 10 µM [1]: 3.8
solubility kinetic at 24 h, 10000 µM [8]: 3.2 µg/mL (≈ 5.81 µM)

Further lines, results first:

IC50 (Sialidase-1 [3]): 240 µM
IC50 (Sialidase-4 [4]): 3 µM
IC50 (Sialidase-3 [5]): 1.1 µM
Compound: CC(=O)N[C@H]1[C@H]([C@H](O)[C@H](O)Cn2cc(-c3ccc(C(=O)O)cc3)nn2)OC(C(=O)O)=C[C@@H]1O

solubility kinetic at 24 h, 10000 µM [6]: 3.7 µg/mL (≈ 7.08 µM)
solubility kinetic at 24 h, 10000 µM [7]: 13.8 µg/mL (≈ 26.4 µM)
logD at 2 h, 10 µM [1]: 3.4
solubility kinetic at 24 h, 10000 µM [8]: 3.2 µg/mL (≈ 6.12 µM)
Compound: CCOC(=O)C1=C[C@H](O)[C@@H](NC(C)=O)[C@H]([C@H](O)[C@H](O)Cn2cc(-c3ccc(-c4ccccc4)cc3)nn2)O1

inhibition [9]: 20%
IC50 (Sialidase-3 [10]): 12 µM
IC50 (Sialidase-1 [3]): > 500 µM
inhibition [11]: < 70%
Ki (Sialidase-4 [12]): 0.26 µM
IC50 (Sialidase-4 [13]): 3.7 µM
Activity [14]: 60%
IC50 (Sialidase-4 [4]): 0.52 µM
inhibition [15]: inactive
IC50 (Sialidase-3 [5]): 0.7 µM
inhibition [16]: inactive
Ki (Sialidase-1 [2]): Not Active
Ki (Sialidase-3 [17]): 0.28 µM
inhibition [18]: Active
Compound: CC(=O)N[C@H]1[C@H]([C@H](O)[C@H](O)Cn2cc(-c3ccc(-c4ccccc4)cc3)nn2)OC(C(=O)O)=C[C@@H]1O

IC50 (Sialidase-1 [3]): > 500 µM
IC50 (Sialidase-4 [4]): > 500 µM
IC50 (Sialidase-3 [5]): > 500 µM
Compound: CC(=O)N[C@H]1[C@H]([C@H](O)[C@H](O)Cn2cc(-c3ccc(C(=O)O)cc3)nn2)OC(C(=O)O)=C[C@@H]1N

IC50 (Sialidase-1 [3]): > 500 µM
Compound: CC(=O)N[C@H]1[C@H]([C@H](O)[C@H](O)Cn2cc(-c3ccc(Oc4ccccc4)cc3)nn2)OC(C(=O)O)=C[C@@H]1O
